# Active and inactive are the calls of the source. No cut-off for these calls is given here.
# Experiments:
# Nucleic Acid [1] = assay: Inhibition of G-quadruplex HTG21 oligomer hybridization by PCR stop assay; type: nucleic-acid assay
# Method in brief: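 HTG21 was amplified by PCR in the presence of compound, and products were separated on gel. IC50 is the concentration that inhibits amplification by 50%.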
# [2] = Inhibition of telomerase from human MCF7 cellular extract by cell free TRAP assay
# Method in brief: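 TRAP assay. Compounds at various concentrations were added to a telomerase reaction mixture containing extract from cracked MCF-7 breast carcinoma cells, and IC50 values were derived.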
# Nucleic Acid [3] = assay: Binding affinity to hairpin duplex F10T DNA assessed as change in melting temperature at 2.0 uM by FRET assay
# Nucleic Acid [4] = assay: Binding affinity to human telomeric G-quadruplex F21T DNA assessed as change in melting temperature at 2.0 uM by FRET assay; type: nucleic-acid assay
# Nucleic Acid [5] = assay: Induction of G-quadruplex structure formation in HTG21 oligomer assessed as formation of antiparallel quadruplex structure by CD spectroscopy; type: nucleic-acid assay
SMILES,IC50 (Nucleic Acid [1]) [µM],IC50 [2] [µM],ΔTm (Nucleic Acid [3]) [°C],ΔTm (Nucleic Acid [4]) [°C],Activity (Nucleic Acid [5])
COc1ccc2cc3[n+](cc2c1OCCC[n+]1cccc(F)c1)CCc1cc2c(cc1-3)OCO2,6,16,0,20,–
COc1ccc2cc3[n+](cc2c1OCCCn1ccc(N)nc1=O)CCc1cc2c(cc1-3)OCO2,14,22,0,13,–
COc1ccc2cc3[n+](cc2c1OCCCN1CCCCC1)CCc1cc2c(cc1-3)OCO2,7,16,–,–,–
COc1ccc2cc3[n+](cc2c1OCCC[n+]1ccc(N(C)C)cc1)CCc1cc2c(cc1-3)OCO2,4,14,0,25,Active
COc1ccc2cc3[n+](cc2c1OC)CCc1cc2c(cc1-3)OCO2,–,–,1,4,–
COc1ccc2cc3[n+](cc2c1OCCCOc1ccncc1)CCc1cc2c(cc1-3)OCO2,12,28,0,10,–
COc1ccc2cc3[n+](cc2c1OCCC[n+]1cccc2ccccc21)CCc1cc2c(cc1-3)OCO2,8,15,0,20,–
COc1ccc2cc3[n+](cc2c1OCCCn1cc[n+](C)c1)CCc1cc2c(cc1-3)OCO2,8,16,0,17,–

# More lines, now with the values ahead:
IC50 (Nucleic Acid [1]) [µM],IC50 [2] [µM],ΔTm (Nucleic Acid [3]) [°C],ΔTm (Nucleic Acid [4]) [°C],Activity (Nucleic Acid [5]),SMILES
4,15,0,20,–,COc1ccc2cc3[n+](cc2c1OCCCCCC[n+]1ccccc1)CCc1cc2c(cc1-3)OCO2
6,14,0.5,21,–,COc1ccc2cc3[n+](cc2c1OCCC[n+]1cccc(C)c1)CCc1cc2c(cc1-3)OCO2
7,15,0.5,21,–,COc1ccc2cc3[n+](cc2c1OCCCCC[n+]1ccccc1)CCc1cc2c(cc1-3)OCO2
8,17,0.5,18,–,COc1ccc2cc3[n+](cc2c1OCCC[n+]1ccccc1)CCc1cc2c(cc1-3)OCO2
